Source: ChEMBL document CHEMBL5724801, “EUbOPEN Chemogenomics Library - Multiplex” (2024)
Values joined by “and” are separate entries in the source; they are usually repeats but may differ in a detail not shown here. Equal values may be shown once.

Tests used:
U2OS = assay: Multiplex assay against U2OS; format: toxicity, cell-based; details: human
In short: (§1)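 Live cells were stained at seeding with Hoechst33342, BioTracker Green Microtubule Cytoskeleton Dye, MitoTracker Red and Annexin V Alexa Fluor 680, then imaged on a CQ1 microscope at 37°C and 5% CO2 after compound addition. CellPathfinder machine-learning gating split cells into Hoechst high-intensity objects or normal cells. Normal cells were split into healthy, pyknosed or fragmented nuclei, and pyknosed cells into mitotic or apoptotic. Tubulin, mitochondrial-mass and membrane-permeability phenotypes are per cents of healthy-nucleus cells.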

Fibroblast = assay: Multiplex assay against human fibroblast; format: toxicity, cell-based; in short: as §1
[1] = 24 h, 10 µM, compound concentration 10 uM
[2] = 48 h, 1 µM, compound concentration 1 uM
[3] = 48 h, 10 µM, compound concentration 10 uM
[4] = 12 h, 1 µM, compound concentration 1 uM
[5] = 12 h, 10 µM, compound concentration 10 uM
[6] = 24 h, 1 µM, compound concentration 1 uM

CC(C)CC(=O)Nc1cncc(-c2ccc3[nH]nc(-c4nc5c(-c6cccc(F)c6)cncc5[nH]4)c3c2)c1 [LORECIVIVINT]
Population Hoechst High Intensity Objects (%) (U2OS; [1]): 0%
Population Membrane Permeable-Phenotype (%) (U2OS; [1]): 4.17% and 5.49%
Population Mitochondria Different-Phenotype (%) (U2OS; [1]): 0.6% and 2.2%
Population Mitotic Cells (%) (U2OS; [1]): 45.23% and 66.67%
Population Normal (%) (U2OS; [1]): 100%
Population Pyknosed Nuclei (%) (U2OS; [1]): 56.71% and 55.46%
Population Tubulin-Different-Phenotype (%) (U2OS; [1]): 10.12% and 3.3%
Total Cell Count (U2OS; [1]): 425 and 238
Population Apoptotic (%) (U2OS; [2]): 60.87% and 57%
Population Fragmented Nuclei (%) (U2OS; [2]): 5.63% and 2.11%
Population Healthy Nuclei (%) (U2OS; [2]): 42.54% and 27.46%
Population Hoechst High Intensity Objects (%) (U2OS; [2]): 0%
Population Membrane Permeable-Phenotype (%) (U2OS; [2]): 3.31% and 7.69%
Population Mitochondria Different-Phenotype (%) (U2OS; [2]): 0% and 12.82%
Population Mitotic Cells (%) (U2OS; [2]): 39.13% and 43%
Population Normal (%) (U2OS; [2]): 100%
Population Pyknosed Nuclei (%) (U2OS; [2]): 51.83% and 70.42%
Population Tubulin-Different-Phenotype (%) (U2OS; [2]): 7.95% and 10.26%
Total Cell Count (U2OS; [2]): 355 and 142
Population Apoptotic (%) (U2OS; [3]): 66.91% and 37.27%
Population Fragmented Nuclei (%) (U2OS; [3]): 5.11% and 2.77%
Population Healthy Nuclei (%) (U2OS; [3]): 33.11% and 33.6%
Population Hoechst High Intensity Objects (%) (U2OS; [3]): 0%
Population Membrane Permeable-Phenotype (%) (U2OS; [3]): 5.37% and 9.41%
Population Mitochondria Different-Phenotype (%) (U2OS; [3]): 1.34% and 1.18%
Population Mitotic Cells (%) (U2OS; [3]): 33.09% and 62.73%
Population Normal (%) (U2OS; [3]): 100%
Population Pyknosed Nuclei (%) (U2OS; [3]): 61.78% and 63.64%
Total Cell Count (U2OS; [3]): 450 and 253
Population Fragmented Nuclei (%) (Fibroblast; [4]): 12.2% and 10.34%
Population Healthy Nuclei (%) (Fibroblast; [4]): 60.98% and 74.14%
Population Hoechst High Intensity Objects (%) (Fibroblast; [4]): 0%
Population Membrane Permeable-Phenotype (%) (Fibroblast; [4]): 6% and 10.08%
Population Mitochondria Different-Phenotype (%) (Fibroblast; [4]): 10% and 9.3%
Population Mitotic Cells (%) (Fibroblast; [4]): 95.45% and 62.96%
Population Normal (%) (Fibroblast; [4]): 100%
Population Pyknosed Nuclei (%) (Fibroblast; [4]): 26.83% and 15.52%
Population Tubulin-Different-Phenotype (%) (Fibroblast; [4]): 36% and 44.19%
Total Cell Count (Fibroblast; [4]): 164 and 174
Population Apoptotic (%) (Fibroblast; [5]): 37.84% and 20.2%
Population Fragmented Nuclei (%) (Fibroblast; [5]): 10.38% and 7.03%
Population Healthy Nuclei (%) (Fibroblast; [5]): 64.01% and 61.34%
Population Hoechst High Intensity Objects (%) (Fibroblast; [5]): 0%
Population Membrane Permeable-Phenotype (%) (Fibroblast; [5]): 14.59% and 9.38%
Population Mitochondria Different-Phenotype (%) (Fibroblast; [5]): 4.86% and 2.08%
Population Mitotic Cells (%) (Fibroblast; [5]): 62.16% and 79.8%
Population Normal (%) (Fibroblast; [5]): 100%
Population Pyknosed Nuclei (%) (Fibroblast; [5]): 25.61% and 31.63%
Population Tubulin-Different-Phenotype (%) (Fibroblast; [5]): 37.84% and 36.46%
Total Cell Count (Fibroblast; [5]): 289 and 313
Population Apoptotic (%) (Fibroblast; [6]): 12.9% and 25%
Population Fragmented Nuclei (%) (Fibroblast; [6]): 14.37% and 8.2%
Population Healthy Nuclei (%) (Fibroblast; [6]): 67.82% and 80.87%
Population Hoechst High Intensity Objects (%) (Fibroblast; [6]): 0%
Population Membrane Permeable-Phenotype (%) (Fibroblast; [6]): 6.78% and 12.84%
Population Mitochondria Different-Phenotype (%) (Fibroblast; [6]): 5.08% and 2.7%
Population Mitotic Cells (%) (Fibroblast; [6]): 87.1% and 75%
Population Normal (%) (Fibroblast; [6]): 100%
Population Pyknosed Nuclei (%) (Fibroblast; [6]): 17.82% and 10.93%
Population Tubulin-Different-Phenotype (%) (Fibroblast; [6]): 34.75% and 50.68%
Total Cell Count (Fibroblast; [6]): 174 and 183
Population Apoptotic (%) (Fibroblast; [1]): 40% and 21.83%
Population Fragmented Nuclei (%) (Fibroblast; [1]): 10% and 5.2%
Population Healthy Nuclei (%) (Fibroblast; [1]): 49.38% and 59.65%
Population Hoechst High Intensity Objects (%) (Fibroblast; [1]): 0%
Population Membrane Permeable-Phenotype (%) (Fibroblast; [1]): 13.29% and 10.37%
Population Mitochondria Different-Phenotype (%) (Fibroblast; [1]): 2.53% and 0.41%
Population Mitotic Cells (%) (Fibroblast; [1]): 60% and 78.17%
Population Normal (%) (Fibroblast; [1]): 100%
Population Pyknosed Nuclei (%) (Fibroblast; [1]): 40.62% and 35.15%
Population Tubulin-Different-Phenotype (%) (Fibroblast; [1]): 37.97% and 34.02%
Total Cell Count (Fibroblast; [1]): 320 and 404
Population Apoptotic (%) (Fibroblast; [2]): 16.67% and 32.43%
Population Fragmented Nuclei (%) (Fibroblast; [2]): 16.43% and 12.15%
Population Healthy Nuclei (%) (Fibroblast; [2]): 60.39% and 67.4%
Population Hoechst High Intensity Objects (%) (Fibroblast; [2]): 0%
Population Membrane Permeable-Phenotype (%) (Fibroblast; [2]): 8% and 13.93%
Population Mitochondria Different-Phenotype (%) (Fibroblast; [2]): 9.6% and 4.92%
Population Mitotic Cells (%) (Fibroblast; [2]): 83.33% and 67.57%
Population Normal (%) (Fibroblast; [2]): 100%
Population Pyknosed Nuclei (%) (Fibroblast; [2]): 23.19% and 20.44%
Population Tubulin-Different-Phenotype (%) (Fibroblast; [2]): 32% and 47.54%
Total Cell Count (Fibroblast; [2]): 207 and 181
Population Apoptotic (%) (Fibroblast; [3]): 46.41% and 43.05%
Population Fragmented Nuclei (%) (Fibroblast; [3]): 10.67% and 7.39%
Population Healthy Nuclei (%) (Fibroblast; [3]): 33.6% and 33.77%
Population Hoechst High Intensity Objects (%) (Fibroblast; [3]): 0%
Population Membrane Permeable-Phenotype (%) (Fibroblast; [3]): 8.73% and 10.16%
Population Mitochondria Different-Phenotype (%) (Fibroblast; [3]): 5.56% and 1.56%
Population Mitotic Cells (%) (Fibroblast; [3]): 53.59% and 56.95%
Population Normal (%) (Fibroblast; [3]): 100%
Population Pyknosed Nuclei (%) (Fibroblast; [3]): 55.73% and 58.84%
Population Tubulin-Different-Phenotype (%) (Fibroblast; [3]): 17.46% and 26.56%
Total Cell Count (Fibroblast; [3]): 375 and 379
